Source: ChEMBL document CHEMBL2331438, “An efficient domino reaction in ionic liquid: synthesis and biological evaluation of some pyrano- and thiopyrano-fused heterocycles” (2013)
Values after ≈ are worked out from the molar mass of the structure shown.

Tests used:
[1] = Antioxidant activity assessed as ascorbic acid equivalent ferric ion reducing activity per 100 gram at 200 ug/ml by FRAP assay; assay type: functional
[2] = test system: Mycobacterium tuberculosis; test: Antimycobacterial activity against Mycobacterium tuberculosis H37Rv at 250 ug/ml; assay type: functional
In short: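 M. tuberculosis H37Rv tested on L.J. (Löwenstein–Jensen) medium.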

[3] = test system: Candida albicans; test: Antifungal activity against Candida albicans MTCC 227 after 48 hrs by broth microdilution method; assay type: functional; details: MTCC 227, 48 h
[4] = test system: Aspergillus fumigatus; test: Antifungal activity against Aspergillus fumigatus MTCC 3008 after 48 hrs by broth microdilution method; assay type: functional; details: MTCC 3008, 48 h
[5] = test system: Vibrio cholerae; test: Antibacterial activity against Vibrio cholerae MTCC 3906 after 24 hrs by broth microdilution method; assay type: functional; details: MTCC 3906, 24 h
[6] = test system: Salmonella typhi; test: Antibacterial activity against Salmonella typhi MTCC 98 after 24 hrs by broth microdilution method; assay type: functional, Salmonella enterica subsp. enterica serovar Typhi; details: Salmonella enterica, MTCC 98, 24 h
[7] = test system: Escherichia coli; test: Antibacterial activity against Escherichia coli MTCC 443 after 24 hrs by broth microdilution method; assay type: functional; details: MTCC 443, 24 h
[8] = test system: Streptococcus pneumoniae; test: Antibacterial activity against Streptococcus pneumoniae MTCC 1936 after 24 hrs by broth microdilution method; assay type: functional; details: MTCC 1936, 24 h
[9] = test system: Clostridium tetani; test: Antibacterial activity against Clostridium tetani MTCC 449 after 24 hrs by broth microdilution method; assay type: functional; details: MTCC 449, 24 h
[10] = test system: Bacillus subtilis; test: Antibacterial activity against Bacillus subtilis MTCC 441 after 24 hrs by broth microdilution method; assay type: functional; details: MTCC 441, 24 h

Compound	Activity [1] [mmol]	inhibition at 250 µg/mL [2] [%]	MIC [3] [µg/mL]	MIC [4] [µg/mL]	MIC [5] [µg/mL]	MIC [6] [µg/mL]	MIC [7] [µg/mL]	MIC [8] [µg/mL]	MIC [9] [µg/mL]	MIC [10] [µg/mL]
Cc1nn(-c2ccccc2)c2c1[C@@H]1c3cc4cccc(C)c4nc3SC[C@@H]1C(C)(C)O2 (single isomer, unassigned)	83.5	49	> 1000	1000 (≈ 2340 µM)	125 (≈ 292 µM)	100 (≈ 234 µM)	200 (≈ 468 µM)	100 (≈ 234 µM)	100 (≈ 234 µM)	250 (≈ 585 µM)
Cc1nn(-c2cccc(Cl)c2)c2c1[C@@H]1c3cc4cccc(C)c4nc3SC[C@@H]1CO2	125	82	1000 (≈ 2300 µM)	200 (≈ 461 µM)	200 (≈ 461 µM)	500 (≈ 1150 µM)	250 (≈ 576 µM)	250 (≈ 576 µM)	200 (≈ 461 µM)	250 (≈ 576 µM)
Cc1cccc2cc3c(nc12)SC[C@@H]1COc2c(c(-c4ccccc4)nn2-c2ccccc2)[C@H]31	101	9	> 1000	> 1000	200 (≈ 433 µM)	125 (≈ 271 µM)	100 (≈ 217 µM)	200 (≈ 433 µM)	125 (≈ 271 µM)	200 (≈ 433 µM)
Cc1nn(-c2ccc([N+](=O)[O-])cc2)c2c1[C@@H]1c3c(ccc4c(C)cc(=O)oc34)OC[C@@H]1CO2	163	79	1000 (≈ 2250 µM)	250 (≈ 561 µM)	250 (≈ 561 µM)	200 (≈ 449 µM)	125 (≈ 281 µM)	250 (≈ 561 µM)	250 (≈ 561 µM)	200 (≈ 449 µM)
Cc1ccc(-n2nc(C)c3c2OC(C)(C)[C@H]2COc4ccc5c(C)cc(=O)oc5c4[C@@H]32)cc1	240	32	250 (≈ 565 µM)	250 (≈ 565 µM)	500 (≈ 1130 µM)	250 (≈ 565 µM)	100 (≈ 226 µM)	100 (≈ 226 µM)	250 (≈ 565 µM)	250 (≈ 565 µM)
Cc1nn(-c2cccc(Cl)c2)c2c1[C@@H]1c3c(ccc4c(C)cc(=O)oc34)OC[C@@H]1C(C)(C)O2	225	29	500 (≈ 1080 µM)	1000 (≈ 2160 µM)	250 (≈ 540 µM)	200 (≈ 432 µM)	200 (≈ 432 µM)	62.5 (≈ 135 µM)	200 (≈ 432 µM)	200 (≈ 432 µM)
Cc1nn(-c2ccc(Cl)c(Cl)c2)c2c1[C@@H]1c3c(ccc4c(C)cc(=O)oc34)OC[C@@H]1C(C)(C)O2	150	70	200 (≈ 402 µM)	500 (≈ 1010 µM)	125 (≈ 251 µM)	250 (≈ 503 µM)	200 (≈ 402 µM)	250 (≈ 503 µM)	250 (≈ 503 µM)	250 (≈ 503 µM)
Cc1cc(=O)oc2c3c(ccc12)OC[C@@H]1COc2c(c(-c4ccccc4)nn2-c2ccccc2)[C@H]31	163	68	500 (≈ 1080 µM)	500 (≈ 1080 µM)	100 (≈ 216 µM)	125 (≈ 270 µM)	62.5 (≈ 135 µM)	100 (≈ 216 µM)	100 (≈ 216 µM)	125 (≈ 270 µM)
Cc1nn(-c2ccccc2Cl)c2c1[C@@H]1c3c(ccc4c(C)cc(=O)oc34)OC[C@@H]1CO2	200	30	1000 (≈ 2300 µM)	> 1000	250 (≈ 575 µM)	100 (≈ 230 µM)	125 (≈ 287 µM)	100 (≈ 230 µM)	200 (≈ 460 µM)	62.5 (≈ 144 µM)
c1ccc(-c2nn(-c3ccccc3)c3c2[C@@H]2c4cc5ccccc5nc4SC[C@@H]2CO3)cc1	105	40	500 (≈ 1120 µM)	250 (≈ 559 µM)	250 (≈ 559 µM)	250 (≈ 559 µM)	100 (≈ 223 µM)	250 (≈ 559 µM)	250 (≈ 559 µM)	200 (≈ 447 µM)
Cc1nn(-c2ccc(Cl)c(Cl)c2)c2c1[C@@H]1c3c(ccc4c(C)cc(=O)oc34)OC[C@@H]1CO2	120	20	500 (≈ 1070 µM)	500 (≈ 1070 µM)	125 (≈ 266 µM)	250 (≈ 533 µM)	250 (≈ 533 µM)	250 (≈ 533 µM)	100 (≈ 213 µM)	250 (≈ 533 µM)
Cc1nn(-c2ccccc2)c2c1[C@@H]1c3cc4cccc(C)c4nc3SC[C@@H]1CO2	160	38	1000 (≈ 2500 µM)	250 (≈ 626 µM)	250 (≈ 626 µM)	200 (≈ 501 µM)	250 (≈ 626 µM)	250 (≈ 626 µM)	200 (≈ 501 µM)	100 (≈ 250 µM)
Cc1nn(-c2cc(Cl)ccc2Cl)c2c1[C@@H]1c3c(ccc4c(C)cc(=O)oc34)OC[C@@H]1CO2	184	28	250 (≈ 533 µM)	> 1000	100 (≈ 213 µM)	250 (≈ 533 µM)	125 (≈ 266 µM)	200 (≈ 426 µM)	250 (≈ 533 µM)	200 (≈ 426 µM)
Cc1nn(-c2ccccc2Cl)c2c1[C@@H]1c3cc4cccc(C)c4nc3SC[C@@H]1C(C)(C)O2 (single isomer, unassigned)	115	50	250 (≈ 541 µM)	500 (≈ 1080 µM)	200 (≈ 433 µM)	100 (≈ 216 µM)	200 (≈ 433 µM)	250 (≈ 541 µM)	100 (≈ 216 µM)	250 (≈ 541 µM)
Cc1nn(-c2ccccc2)c2c1[C@@H]1c3c(ccc4c(C)cc(=O)oc34)OC[C@@H]1CO2	120	65	> 1000	> 1000	250 (≈ 624 µM)	200 (≈ 499 µM)	250 (≈ 624 µM)	250 (≈ 624 µM)	250 (≈ 624 µM)	500 (≈ 1250 µM)
Cc1nn(-c2ccccc2Cl)c2c1[C@@H]1c3c(ccc4c(C)cc(=O)oc34)OC[C@@H]1C(C)(C)O2	210	40	1000 (≈ 2160 µM)	200 (≈ 432 µM)	250 (≈ 540 µM)	125 (≈ 270 µM)	125 (≈ 270 µM)	250 (≈ 540 µM)	250 (≈ 540 µM)	100 (≈ 216 µM)
Cc1ccc(-n2nc(C)c3c2OC(C)(C)[C@H]2CSc4nc5c(C)cccc5cc4[C@@H]32)cc1 (single isomer, unassigned)	161	91	250 (≈ 566 µM)	500 (≈ 1130 µM)	200 (≈ 453 µM)	125 (≈ 283 µM)	125 (≈ 283 µM)	100 (≈ 226 µM)	200 (≈ 453 µM)	100 (≈ 226 µM)
Cc1ccc(-n2nc(C)c3c2OC[C@H]2CSc4nc5c(C)cccc5cc4[C@@H]32)cc1	112	63	1000 (≈ 2420 µM)	200 (≈ 484 µM)	125 (≈ 302 µM)	125 (≈ 302 µM)	100 (≈ 242 µM)	200 (≈ 484 µM)	250 (≈ 605 µM)	200 (≈ 484 µM)
